The text below walks through data of PubChem BioAssay.

Active and inactive are the calls of the source. Unless noted, no stated cut-off is given here; in the data, active means inhibition above about 30%; inactive means the rest.

A word on the viability: it is a read-out of living cells in per cent, often relative to untreated cells. The term inhibition denotes the drop in the measured response relative to a control, in per cent.

The nature of assay [1]: SK-BR-3 cell growth inhibitors, pilot screen, 24 h, human (AID 572;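 active means viability at or below 10% of carrier control in both of two separate runs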;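 further: compound exposure lasted between 18 and 24 h rather than exactly 24 h; 100% = carrier-treated control wells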). The conditions noted are these: SK-BR-3 viability, CellTiter-Glo luminescence, at 10 µM, stronger effect = lower value. Background: Cellular ATP, detected with luciferase, serves as a proxy for viable cell number.
Assay [2] can be described thus: HUVEC growth inhibition – cell-based, human, primary screen (AID 575;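 active means viability at or below 30% in both replicate assays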;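 further: 100% = median of untreated cell wells with 0.1% DMSO on each plate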). The conditions noted are these: HUVEC proliferation, CellTiter-Glo luminescence, 72 h; at 10 µM; stronger effect = lower value. Summed up:
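Test system: primary human umbilical vein endothelial cells; medium: endothelial basal medium with 2% FBS plus growth supplements; dosing: 10 µM compound only; times: 72 h treatment at 37 °C; signal: CTG luminescence; read-out: % viability relative to median vehicle-well signal on each plate; control set: vehicle and MePR control wells; plate: 384-well, collagen-coated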

Assay [3] in a line: growth inhibitors of H69AR lung tumor, primary screen, human, duplicate replicates (AID 580;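 active means viability at or under a set limit in both replicates, limit being median viability minus 3 SD, cut at about 48% in these data, passing the limit was not always enough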;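 further: 100% = mean luminescence of untreated wells and 0% = no signal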). The conditions noted are these: H69AR lung tumor cells viability, ATP luminescence, 72 h; at 10 µM; stronger effect = lower value.
Assay [4] in a line: reversal of MRP1-mediated doxorubicin resistance, pilot screen, H69AR cells, doxorubicin co-treatment (AID 601;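 active means viability loss from added drug above about 55%, and viability with drug at most 40%, in both replicates, limit read from the data, passing the limit was not always enough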). The conditions noted are these: CellTiter-Glo, 72 h, at 10 µM; for differential viability (reversal): stronger effect = higher value.
Assay [5] is described as follows: 384-well plate pilot, post-Golgi transport modulator project, inhibition of yeast transport mutant growth (AID 636; in the data active means inhibition above about 31%). The following applies: absorbance 615 nm, about 18 h, stronger effect = higher value.
Assay [6] can be described thus: growth suppression of yeast trafficking mutant, preliminary HTS, modulators of trafficking downstream of Golgi apparatus project, 1536-format plate, OD 615 nm (AID 637). The following applies: yeast transport mutant growth, absorbance 615 nm, 18 h; stronger effect = higher value.
Setting [7] is: H69AR cells + 2 uM doxorubicin, measured here: viability with 2 uM doxorubicin, stronger effect = lower value.
[8] abbreviates: H69AR cells, compound alone cytotoxicity.

Consider `COc1ccc(CCNC(=O)CCN2C(=O)C3CC=CCC3C2=O)cc1OC` (stereo unspecified), for which the viability was 103% (inactive) in assay [1]; 91.9% (inactive) in assay [2]; 105% (inactive) in assay [3]; 92.8% in assay [4] (setting [7]); 105% in assay [4] (setting [8]). In addition, the differential viability (reversal) in assay [4] (H69AR cells + 2 uM doxorubicin) was 12% (inactive). Also, the inhibition was -2.08% (inactive) in assay [5] and -1.97% (inactive) in assay [6].

With `COc1ccc2c(C)nc(Nc3nc(C)cc(C)n3)nc2c1`, the viability in assay [1] was 84% (inactive); in assay [2], 114% (inactive); in assay [3], 87.3% (inactive); in assay [4] (setting [7]), 93.9%; in assay [4] (setting [8]), 87.3%. Further, the differential viability (reversal) in assay [4] (H69AR cells + 2 uM doxorubicin) was -6.58% (inactive). For the same compound, the figures for the inhibition in assay [5] and in assay [6] were -6.08% (inactive) and 0% (inactive), respectively.

For the compound `CC1CN(CC(O)COc2ccccc2C(C)(C)C)CC(C)O1` (stereo unspecified), the viability in assay [1] is 130% (inactive); in assay [2] it was 114% (inactive); in assay [3] it was 78% (inactive); in assay [4] (setting [7]) it was 89.3%; in assay [4] (setting [8]), 78%. Moreover, the differential viability (reversal) in assay [4] (H69AR cells + 2 uM doxorubicin) was -11.3% (inactive). For the same compound, the figures for the inhibition in assay [5] and in assay [6] were -0.26% (inactive) and 0.49% (inactive), respectively.

With `CC(C)c1nc(NCC2CCCO2)c(C#N)c2c1COC(C)(C)C2` (stereo unspecified), the viability is 95% (inactive) in assay [1]; 74.9% (inactive) in assay [2]; 89.1% (inactive) in assay [3]; 84.4% in assay [4] (setting [7]); 89.1% in assay [4] (setting [8]). In assay [4] (H69AR cells + 2 uM doxorubicin), the differential viability (reversal) is 4.7% (inactive). Also, the inhibition was -9.86% (inactive) in assay [5] and 13.9% (inactive) in assay [6].

On to `COc1cc2c(cc1OC)CN(C(=O)COc1ccc(C)c(C)c1)CC2`, for which the viability in assay [1] was 94% (inactive); in assay [2], 91.4% (inactive); in assay [3], 83.9% (inactive); in assay [4] (setting [7]), 89.5%; in assay [4] (setting [8]), 83.9%. Besides, in assay [4] (H69AR cells + 2 uM doxorubicin), the differential viability (reversal) is -5.58% (inactive). Further, the figures for the inhibition in assay [5] and in assay [6] were -7.95% (inactive) and 1.29% (inactive), respectively.

Turning to `Cc1cc(C)n(C(=O)C23CC4CC(CC(C4)C2)C3)n1`, the viability in assay [1] was 106% (inactive); in assay [2] it was 85.9% (inactive); in assay [3] it was 99.3% (inactive); in assay [4] (setting [7]), 96.1%; in assay [4] (setting [8]), 99.3%. Also, the differential viability (reversal) in assay [4] (H69AR cells + 2 uM doxorubicin) is 3.23% (inactive). The figures for the inhibition in assay [5] and in assay [6] were -8.36% (inactive) and -5.32% (inactive), respectively.

Turning to `COc1ccc(S(=O)(=O)Nc2cc(C)on2)cc1OC`, the viability is 80% (inactive) in assay [1]; 97.1% (inactive) in assay [2]; 105% (inactive) in assay [3]; 104% in assay [4] (setting [7]); 105% in assay [4] (setting [8]). Besides, the differential viability (reversal) in assay [4] (H69AR cells + 2 uM doxorubicin) is 1.57% (inactive). In addition, the inhibition is -1.1% (inactive) in assay [5] and -5.81% (inactive) in assay [6].

On to `Cc1c(CNCc2cccs2)c(C(=O)O)c(C)n1Cc1ccccc1`, for which the viability in assay [1] is 91% (inactive); in assay [2], 109% (inactive); in assay [3], 99.8% (inactive); in assay [4] (setting [7]), 94.2%; in assay [4] (setting [8]), 99.8%. Besides, the differential viability (reversal) in assay [4] (H69AR cells + 2 uM doxorubicin) is 5.63% (inactive). In addition, the inhibition in assay [5] was -3.97% (inactive); in assay [6], 0.18% (inactive).

For `Nc1nc2ccc(OC(F)(F)F)cc2s1`, the viability in assay [1] is 88% (inactive); in assay [2], 76.5% (inactive); in assay [3] it was 71.9% (inactive); in assay [4] (setting [7]), 91.6%; in assay [4] (setting [8]), 71.9%. The differential viability (reversal) in assay [4] (H69AR cells + 2 uM doxorubicin) was -19.7% (inactive). Besides, the inhibition was -0.13% (inactive) in assay [5] and 0.33% (inactive) in assay [6].

Take `COc1ccc(N2C(=O)c3cccc4cccc(c34)C2=O)nn1`: the viability in assay [1] was 82% (inactive); in assay [2] it was 90.8% (inactive); in assay [3], 92.3% (inactive); in assay [4] (setting [7]), 100%; in assay [4] (setting [8]), 92.3%. The differential viability (reversal) in assay [4] (H69AR cells + 2 uM doxorubicin) is -7.67% (inactive). Besides, the inhibition in assay [5] is -5.89% (inactive); in assay [6], 5.09% (inactive).

In the case of `O=C1C(CCS(=O)c2ccccc2)C(=O)N(c2ccccc2)N1c1ccccc1` (stereo unspecified), the viability is 112% (inactive) in assay [1]; 84.5% (inactive) in assay [2]; 96.6% (inactive) in assay [3]; 88.7% in assay [4] (setting [7]); 96.6% in assay [4] (setting [8]). For the same compound, the differential viability (reversal) in assay [4] (H69AR cells + 2 uM doxorubicin) is 7.85% (inactive). In addition, the inhibition was 0.65% (inactive) in assay [5] and 10.7% (inactive) in assay [6].

Turning to `Cc1cc(NC(=O)c2cnn3c(C(F)F)cc(C4CC4)nc23)no1`, the viability is 131% (inactive) in assay [1]; 79.6% (inactive) in assay [2]; 82.4% (inactive) in assay [3]; 95.1% in assay [4] (setting [7]); 82.4% in assay [4] (setting [8]). In addition, the differential viability (reversal) in assay [4] (H69AR cells + 2 uM doxorubicin) was -12.8% (inactive). The inhibition was -1.43% (inactive) in assay [5] and 3.11% (inactive) in assay [6].
